Data as given in ChEMBL document CHEMBL1129431, “Derivatives of (R)- and (S)-5-fluoro-8-hydroxy-2-(dipropylamino)tetralin: synthesis and interactions with 5-HT1A receptors” (J Med Chem, 1996).
Values joined by “and” are separate entries in the source; they are usually repeats but may differ in a detail not shown here. Identical values can stand only once.

Experiments:
[1] = target: T1, 5-hydroxytryptamine receptor 1A (Rattus norvegicus) (UniProt P19327); assay: Effect on 5-hydroxytryptamine 1A receptor mediated inhibition of VIP-stimulated cAMP production at dose of 50 uM; assay type: functional; conditions: values are per cent of control
T1 sequence (whole entry): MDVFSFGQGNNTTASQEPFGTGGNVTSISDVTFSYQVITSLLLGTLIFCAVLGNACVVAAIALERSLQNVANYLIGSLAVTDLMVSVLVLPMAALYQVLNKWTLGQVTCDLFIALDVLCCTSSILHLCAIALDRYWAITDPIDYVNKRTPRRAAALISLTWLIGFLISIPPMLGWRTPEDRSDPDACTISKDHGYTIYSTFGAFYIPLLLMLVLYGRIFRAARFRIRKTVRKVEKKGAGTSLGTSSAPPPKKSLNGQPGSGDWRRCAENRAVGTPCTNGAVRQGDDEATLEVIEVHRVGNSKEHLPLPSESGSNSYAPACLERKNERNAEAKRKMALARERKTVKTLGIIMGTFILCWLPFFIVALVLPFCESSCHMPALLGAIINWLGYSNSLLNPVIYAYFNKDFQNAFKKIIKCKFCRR
In short: (§1)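 GH4ZD10 cells expressing rat 5-HT1A receptors, detached with EDTA-supplemented Ca/Mg-free EBSS and resuspended in Ham's F10 with 0.01% ascorbic acid and 0.1 mM IBMX. Preincubated 1 h at 37 °C, then 0.8-1.5×10^6 cells/mL incubated 20 min at 37 °C with VIP (39 nM final) plus compounds. Duplicate samples stopped by boiling. cAMP measured in triplicate by protein-binding assay. Results are given as % of the VIP-stimulated response.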

[2] = target: T1, 5-hydroxytryptamine receptor 1A (Rattus norvegicus); assay: Effect on 5-hydroxytryptamine 1A receptor mediated inhibition of VIP-stimulated cAMP production at dose of 0.1 uM + 1 uM 5-HT.; assay type: functional; conditions: values are per cent of control
In short: (§2)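 GH4ZD10 cells expressing rat 5-HT1A receptors were detached with EBSS plus 1 mM EDTA and resuspended to ~1×10^7 cells/mL in Ham's F10 with 0.01% ascorbic acid and 0.1 mM IBMX. After 1 h preincubation at 37 °C they were diluted to 0.8-1.5×10^6 cells/mL, then incubated 20 min at 37 °C with VIP (39 nM final) plus compound, alone or with 5-HT, in duplicate. The reaction was stopped by boiling. cAMP was measured in triplicate by protein-binding assay and expressed as % of the VIP-stimulated response.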

[3] = target: T2, 5-hydroxytryptamine receptor 1A (Rattus norvegicus, UniProt P19327); assay: Binding affinity against rat hippocampal 5-hydroxytryptamine 1A (5-HT1A) receptor determined using [3H]8-OH-DPAT as radioligand; assay type: tissue-based, Hippocampus
T2 sequence (P19327 whole entry): T1 sequence (whole entry)

[4] = target: T1, 5-hydroxytryptamine receptor 1A (Rattus norvegicus); assay: Effect on 5-hydroxytryptamine 1A receptor mediated inhibition of VIP-stimulated cAMP production at dose of 0.05 uM; assay type: functional; conditions: values are per cent of control; in short: as §1
[5] = target: T1, 5-hydroxytryptamine receptor 1A (Rattus norvegicus); assay: Effect on 5-hydroxytryptamine 1A receptor mediated inhibition of VIP-stimulated cAMP production at dose of 1 uM; assay type: functional; conditions: values are per cent of control; in short: as §2
[6] = target: T1, 5-hydroxytryptamine receptor 1A (Rattus norvegicus); assay: Effect on 5-hydroxytryptamine 1A receptor mediated inhibition of VIP-stimulated cAMP production at dose of 10 uM; assay type: functional; conditions: values are per cent of control; in short: as §2
[7] = target: T1, 5-hydroxytryptamine receptor 1A (Rattus norvegicus); assay: Effect against 5-hydroxytryptamine 1A receptor mediated inhibition of VIP-stimulated cAMP production at 0.1 uM dose; assay type: functional; conditions: values are per cent of control; in short: as §2
[8] = target: T1, 5-hydroxytryptamine receptor 1A (Rattus norvegicus); assay: Effect on 5-hydroxytryptamine 1A receptor mediated inhibition of VIP-stimulated cAMP production at dose of 1 uM+ 10 uM 5-HT.; assay type: functional; conditions: values are per cent of control; in short: as §2
[9] = target: T1, 5-hydroxytryptamine receptor 1A (Rattus norvegicus); assay: Effect on 5-hydroxytryptamine 1A receptor mediated inhibition of VIP-stimulated cAMP production at dose of 1 uM+ 1 uM 5-HT.; assay type: functional; conditions: values are per cent of control; in short: as §1
[10] = target: T1, 5-hydroxytryptamine receptor 1A (Rattus norvegicus); conditions: 1 uM
[11] = target: T1, 5-hydroxytryptamine receptor 1A (Rattus norvegicus); conditions: 0.1 uM
[12] = target: T1, 5-hydroxytryptamine receptor 1A (Rattus norvegicus); conditions: 1 uM; remark: listed apart in the source
[13] = target: T1, 5-hydroxytryptamine receptor 1A (Rattus norvegicus); assay: Effect on 5-hydroxytryptamine 1A receptor mediated inhibition of VIP-stimulated cAMP production at dose of 1 uM+ 50 uM 5-HT.; assay type: functional; conditions: values are per cent of control; in short: as §1
[14] = target: T1, 5-hydroxytryptamine receptor 1A (Rattus norvegicus); assay: Effect on 5-hydroxytryptamine 1A receptor mediated inhibition of VIP-stimulated cAMP production at dose of 30 uM; assay type: functional; conditions: values are per cent of control; in short: as §2
[15] = target: T1, 5-hydroxytryptamine receptor 1A (Rattus norvegicus); assay: Effect on 5-hydroxytryptamine 1A receptor mediated inhibition of VIP-stimulated cAMP production at dose of 0.01 uM+ 1 uM 5-HT.; assay type: functional; conditions: values are per cent of control; in short: as §2
[16] = target: T1, 5-hydroxytryptamine receptor 1A (Rattus norvegicus); assay: Effect on 5-hydroxytryptamine 1A receptor-mediated inhibition of VIP-stimulated cAMP production at dose of 1 uM+ 10 uM 5-HT.; assay type: functional; conditions: values are per cent of control; in short: as §2

CCCN(CCCCN1C(=O)CC2(CCCC2)CC1=O)[C@@H]1CCc2c(F)ccc(O)c2C1
response, % of control [1]: 68%
response, % of control [2]: 68%
Ki [3]: < 0.3 nM
response, % of control [4]: 72%
response, % of control [5]: 66%

CCCN(CCC)[C@@H]1CCc2c(F)ccc(OS(=O)(=O)C(F)(F)F)c2C1
Ki [3]: 18.5 nM

CCCN(CCC)[C@@H]1CCc2cccc(-c3ccco3)c2C1
Ki [3]: 9.3 nM

CCCN(CCC)[C@@H]1CCc2c(F)ccc(O)c2C1
response, % of control [6]: 61%
response, % of control [2]: 57%
response, % of control [7]: 86%
response, % of control [5]: 78%

CCCN(CCC)[C@@H]1CCc2cccc(O)c2C1
response, % of control [6]: 47%
response, % of control [2]: 43%
response, % of control [7]: 53%
response, % of control [5]: 45%

O=C1CC2(CCCC2)CC(=O)N1CCCCN1CCN(c2ncccn2)CC1
response, % of control [6]: 73%
response, % of control [2]: 43%
response, % of control [7]: 84%
response, % of control [8]: 64%
response, % of control [5]: 75%

CCCN(CCC)[C@H]1CCc2c(F)cccc2C1 [listing 1 of 2 here]
Ki [3]: 250 nM

CCCN(CCC)[C@H]1CCc2cccc(O)c2C1
response, % of control [6]: 62%
response, % of control [2]: 43%
response, % of control [7]: 74%
response, % of control [9]: 47%
response, % of control [5]: 61%

CCCN(CCC)[C@H]1CCc2c(F)ccc(O)c2C1
response, % of control [6]: 100%
response, % of control [2]: 57%
Ki [3]: 24.8 nM
response, % of control [7]: 94%
response, % of control [10]: 100%

CCCN(CCC)[C@H]1CCc2c(F)ccc(-c3ccco3)c2C1
response, % of control [6]: 98%
response, % of control [2]: 56%
response, % of control [7]: 100%
response, % of control [5]: 98%

CCCN(CCC)[C@H]1CCc2c(F)ccc(C(C)=O)c2C1 [listing 1 of 2 here]
Ki [3]: 13.6 nM

CCCN(CCC)[C@H]1CCc2cccc(-c3cccs3)c2C1
Ki [3]: 5.5 nM

CCCN(CCC)[C@H]1CCc2cccc(-c3ccco3)c2C1
Ki [3]: 1.8 nM

CCCN(CCC)[C@@H]1CCc2c(F)cccc2C1 [listing 1 of 2 here]
Ki [3]: 136 nM

CCCN(CCC)[C@@H]1CCc2c(F)ccc(C(C)=O)c2C1
response, % of control [11]: 95%
response, % of control [12]: 63%
response, % of control [6]: 61%
response, % of control [2]: 60%
response, % of control [7]: 99%
response, % of control [13]: 63%
response, % of control [14]: 62%

CCCN(CCC)[C@@H]1CCc2c(F)cccc2C1 [listing 2 of 2 here]
response, % of control [1]: 78%
response, % of control [6]: 81%
response, % of control [15]: 60%
response, % of control [7]: 93% and 98%
response, % of control [16]: 58%
response, % of control [5]: 85%

CCCN(CCC)[C@H]1CCc2c(F)ccc(C(C)=O)c2C1 [listing 2 of 2 here]
Ki [3]: 13.6 nM

CCCN(CCC)[C@@H]1CCc2c(F)ccc(-c3cccs3)c2C1 [listing 1 of 2 here]
Ki [3]: 35 nM

CCCN(CCC)[C@@H]1CCc2c(F)ccc(-c3cccs3)c2C1 [listing 2 of 2 here]
Ki [3]: 35 nM

CCCN(CCC)[C@H]1CCc2c(F)ccc(-c3cccs3)c2C1
Ki [3]: 32.7 nM

CCCN(CCCCN1C(=O)CC2(CCCC2)CC1=O)[C@@H]1CCc2c(F)ccc(OS(=O)(=O)C(F)(F)F)c2C1
response, % of control [2]: 68%
Ki [3]: 0.9 nM
response, % of control [13]: 51%
response, % of control [4]: 98%
response, % of control [5]: 73%

CCCN(CCC)[C@H]1CCc2c(F)cccc2C1 [listing 2 of 2 here]
Ki [3]: 250 nM
